ChEMBL document CHEMBL2375209, “Fungal ABC transporter-associated activity of isoflavonoids from the root extract of Dalea formosa” (2013)
≈ marks a conversion by molar mass, not a printed value. Calls of active or inactive are those of the source. The rule behind the calls is not given here.

Columns and labels:
Assay type in all cases: functional
Candida albicans = test: Antifungal activity against wild type Candida albicans CCM 8320 after 46 to 50 hrs by broth microdilution assay
Outline: (§1)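 CLSI M27-A broth microdilution in MOPS-buffered (pH 7) RPMI 1640. Samples added from DMSO stocks (solvent ≤1.2%, matched in controls), serially diluted before inoculation. Growth read as OD550 plus visual inspection at 24 and 48 h. MIC = lowest concentration inhibiting growth ≥80% vs drug-free control; three independent measurements.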

Nakaseomyces glabratus = test: Antifungal activity against wild type Candida glabrata CCM 8270 after 46 to 50 hrs by broth microdilution assay; outline: as §1
Saccharomyces cerevisiae [1] = test: Antifungal activity against PDR5/SNQ2/YOR1 deficient Saccharomyces cerevisiae expressing PDR1 to 3 allele and heterologously overproduced Cdr1p gene after 24 to 48 hrs by microdilution
Outline: (§2)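 96-well microdilution; samples added from DMSO stocks (solvent ≤1.2%, matched in controls), serially diluted before inoculation; trifluoperazine, ketoconazole and fluconazole as positive controls. Growth read as OD550 plus visual inspection at 24 and 48 h. MIC = lowest concentration giving ≥80% growth inhibition vs drug-free control; values observed in three independent measurements.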

Saccharomyces cerevisiae [2] = test: Antifungal activity against PDR5/SNQ2/YOR1 deficient Saccharomyces cerevisiae expressing PDR1 to 3 allele after 24 to 48 hrs by microdilution assay; outline: as §2
Saccharomyces cerevisiae [3] = test: Antifungal activity against PDR5/SNQ2/YOR1 deficient Saccharomyces cerevisiae after 24 to 48 hrs by microdilution assay; outline: as §2
Saccharomyces cerevisiae [4] = test: Antifungal activity against PDR1/PDR3 deficient Saccharomyces cerevisiae after 24 to 48 hrs by microdilution assay; outline: as §2
Saccharomyces cerevisiae [5] = test: Antifungal activity against wild type Saccharomyces cerevisiae after 24 to 48 hrs by microdilution assay; outline: as §2

`COc1ccc(C2COc3cc(O)cc(O)c3C2=O)c2c1C=CC(C)(C)O2` (racemic) showed an MIC (Candida albicans) of 15 µg/mL (≈ 40.7 µM), an MIC (Nakaseomyces glabratus) of 7.6 µg/mL (≈ 20.6 µM) and an MIC (Saccharomyces cerevisiae [1]) of 244 µg/mL (≈ 662 µM). The MIC (Saccharomyces cerevisiae [2]) was 1.9 µg/mL (≈ 5.16 µM), the MIC (Saccharomyces cerevisiae [3]) was 1.9 µg/mL (≈ 5.16 µM) and the MIC (Saccharomyces cerevisiae [4]) was 1.9 µg/mL (≈ 5.16 µM). It also gave an MIC (Saccharomyces cerevisiae [5]) of 7.6 µg/mL (≈ 20.6 µM).
For `C=CC(C)(C)c1cc(C2COc3cc(O)c(CC=C(C)C)c(O)c3C2=O)c(O)cc1O` (racemic), the MIC (Saccharomyces cerevisiae [1]) was over 244 µg/mL, the MIC (Saccharomyces cerevisiae [2]) was 0.95 µg/mL (≈ 2.24 µM) and the MIC (Saccharomyces cerevisiae [3]) was 0.95 µg/mL (≈ 2.24 µM). For the same compound, the MIC (Saccharomyces cerevisiae [4]) was 0.95 µg/mL (≈ 2.24 µM) and the MIC (Saccharomyces cerevisiae [5]) was 15.2 µg/mL (≈ 35.8 µM).
In the case of `COc1ccc(C[C@H]2OC(=O)C=C2c2ccc(O)cc2O)cc1`, the MIC (Candida albicans) is reported as “inactive” and the MIC (Nakaseomyces glabratus) is reported as 244 µg/mL (≈ 781 µM).
`COc1ccc2c(c1CC=C(C)C)O[C@@H]1c3ccc(O)cc3OC[C@H]21` [ENT-SANDWICENSIN] was tested, and the MIC (Candida albicans) was “inactive”, the MIC (Nakaseomyces glabratus) was 30.5 µg/mL (≈ 90.1 µM) and the MIC (Saccharomyces cerevisiae [1]) was over 244 µg/mL. For the same compound, the MIC (Saccharomyces cerevisiae [2]) was 1.9 µg/mL (≈ 5.61 µM), the MIC (Saccharomyces cerevisiae [3]) was 1.9 µg/mL (≈ 5.61 µM) and the MIC (Saccharomyces cerevisiae [4]) was 3.8 µg/mL (≈ 11.2 µM). It also gave an MIC (Saccharomyces cerevisiae [5]) of 30.5 µg/mL (≈ 90.1 µM).
For `C=CC(C)(C)c1cc([C@@H]2COc3c(ccc(O)c3O)C2)c(OC)cc1OC`, the MIC (Saccharomyces cerevisiae [1]) was 61 µg/mL (≈ 165 µM), the MIC (Saccharomyces cerevisiae [2]) was 3.8 µg/mL (≈ 10.3 µM) and the MIC (Saccharomyces cerevisiae [3]) was 3.8 µg/mL (≈ 10.3 µM). The MIC (Saccharomyces cerevisiae [4]) was 3.8 µg/mL (≈ 10.3 µM) and the MIC (Saccharomyces cerevisiae [5]) was 15.2 µg/mL (≈ 41 µM).
`COc1ccc([C@H]2COc3c(ccc(O)c3O)C2)c2c1C=CC(C)(C)O2` was tested, and the MIC (Candida albicans) was 61 µg/mL (≈ 172 µM), the MIC (Nakaseomyces glabratus) was 30.5 µg/mL (≈ 86.1 µM) and the MIC (Saccharomyces cerevisiae [1]) was 244 µg/mL (≈ 688 µM). For the same compound, the MIC (Saccharomyces cerevisiae [2]) was 30.5 µg/mL (≈ 86.1 µM), the MIC (Saccharomyces cerevisiae [3]) was 30.5 µg/mL (≈ 86.1 µM) and the MIC (Saccharomyces cerevisiae [4]) was 15.2 µg/mL (≈ 42.9 µM). It also gave an MIC (Saccharomyces cerevisiae [5]) of 30.5 µg/mL (≈ 86.1 µM).
`COc1ccc([C@H]2COc3c(ccc(O)c3O)C2)c(O)c1CC=C(C)C` gave an MIC (Saccharomyces cerevisiae [1]) of 30.5 µg/mL (≈ 85.6 µM), an MIC (Saccharomyces cerevisiae [2]) of 3.8 µg/mL (≈ 10.7 µM) and an MIC (Saccharomyces cerevisiae [3]) of 3.8 µg/mL (≈ 10.7 µM). It also gave an MIC (Saccharomyces cerevisiae [4]) of 3.8 µg/mL (≈ 10.7 µM) and an MIC (Saccharomyces cerevisiae [5]) of 15.2 µg/mL (≈ 42.6 µM).
`C=CC(C)(C)c1cc([C@]2(O)COc3cc(O)c(CC=C(C)C)c(O)c3C2=O)c(O)cc1O` was tested, and the MIC (Candida albicans) was “inactive”, the MIC (Nakaseomyces glabratus) was 122 µg/mL (≈ 277 µM) and the MIC (Saccharomyces cerevisiae [1]) was 244 µg/mL (≈ 554 µM). It also gave an MIC (Saccharomyces cerevisiae [2]) of 3.8 µg/mL (≈ 8.63 µM), an MIC (Saccharomyces cerevisiae [3]) of 3.8 µg/mL (≈ 8.63 µM) and an MIC (Saccharomyces cerevisiae [4]) of 15.2 µg/mL (≈ 34.5 µM). It also gave an MIC (Saccharomyces cerevisiae [5]) of 61 µg/mL (≈ 138 µM).
